The values that follow come from ChEMBL document CHEMBL4433206, “Novel Lysine-Based Thioureas as Mechanism-Based Inhibitors of Sirtuin 2 (SIRT2) with Anticancer Activity in a Colorectal Cancer Murine Model” (J Med Chem, 2019).

Series [1] concerns the target T1, NAD-dependent protein deacetylase sirtuin-2 (Homo sapiens, UniProt Q8IXJ6).
T1 sequence (Q8IXJ6 whole entry): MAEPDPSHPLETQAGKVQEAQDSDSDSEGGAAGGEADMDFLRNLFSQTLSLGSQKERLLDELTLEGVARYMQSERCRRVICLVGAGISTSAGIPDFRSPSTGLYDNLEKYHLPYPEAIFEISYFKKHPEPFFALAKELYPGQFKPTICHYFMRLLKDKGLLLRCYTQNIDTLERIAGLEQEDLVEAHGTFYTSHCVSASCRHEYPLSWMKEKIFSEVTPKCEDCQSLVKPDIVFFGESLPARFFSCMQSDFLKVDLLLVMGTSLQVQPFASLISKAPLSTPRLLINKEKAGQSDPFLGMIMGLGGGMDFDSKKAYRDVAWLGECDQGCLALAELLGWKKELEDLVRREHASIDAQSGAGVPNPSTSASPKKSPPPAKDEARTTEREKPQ
The experiment in a line: Inhibition of recombinant human N-terminal His6-tagged/SUMO-fused SIRT2 (38 to 356 residues) expressed in Escherichia coli BL21 assessed as reduction in deacetylase activity using acetylated H3K9 as substrate preincubated for 15 mins followed by substrate addition and measured after 6 mins by UV-HPLC analysis.

The target in series [2] is T2, NAD-dependent protein deacetylase sirtuin-1 (Homo sapiens, UniProt Q96EB6).
T2 sequence (Q96EB6 whole entry): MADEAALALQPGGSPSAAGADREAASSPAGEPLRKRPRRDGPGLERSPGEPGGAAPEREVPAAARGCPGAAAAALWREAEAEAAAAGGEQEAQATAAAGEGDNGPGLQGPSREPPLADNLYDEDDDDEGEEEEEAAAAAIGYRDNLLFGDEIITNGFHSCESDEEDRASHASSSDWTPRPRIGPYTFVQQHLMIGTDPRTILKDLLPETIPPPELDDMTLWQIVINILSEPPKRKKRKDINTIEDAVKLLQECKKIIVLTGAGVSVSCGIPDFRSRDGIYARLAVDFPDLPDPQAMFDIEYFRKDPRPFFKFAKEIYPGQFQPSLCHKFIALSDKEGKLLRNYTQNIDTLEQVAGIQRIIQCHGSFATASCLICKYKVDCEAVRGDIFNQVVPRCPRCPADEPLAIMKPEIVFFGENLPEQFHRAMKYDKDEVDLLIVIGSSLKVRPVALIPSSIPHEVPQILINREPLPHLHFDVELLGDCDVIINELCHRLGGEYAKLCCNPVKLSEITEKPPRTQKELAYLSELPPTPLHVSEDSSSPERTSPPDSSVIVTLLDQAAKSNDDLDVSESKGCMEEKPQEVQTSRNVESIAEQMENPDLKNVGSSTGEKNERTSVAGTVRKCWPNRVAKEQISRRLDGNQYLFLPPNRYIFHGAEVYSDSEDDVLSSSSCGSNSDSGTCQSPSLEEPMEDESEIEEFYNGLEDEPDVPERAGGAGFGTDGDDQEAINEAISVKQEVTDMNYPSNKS
Nature of the series: Inhibition of human SIRT1 deacetylase activity using acetylated H3K9 as substrate preincubated for 15 mins followed by substrate addition and measured after 3 mins by UV-HPLC analysis.

Series [3] concerns the target T3, NAD-dependent protein deacetylase sirtuin-3, mitochondrial (Homo sapiens, UniProt Q9NTG7).
T3 sequence (Q9NTG7 whole entry): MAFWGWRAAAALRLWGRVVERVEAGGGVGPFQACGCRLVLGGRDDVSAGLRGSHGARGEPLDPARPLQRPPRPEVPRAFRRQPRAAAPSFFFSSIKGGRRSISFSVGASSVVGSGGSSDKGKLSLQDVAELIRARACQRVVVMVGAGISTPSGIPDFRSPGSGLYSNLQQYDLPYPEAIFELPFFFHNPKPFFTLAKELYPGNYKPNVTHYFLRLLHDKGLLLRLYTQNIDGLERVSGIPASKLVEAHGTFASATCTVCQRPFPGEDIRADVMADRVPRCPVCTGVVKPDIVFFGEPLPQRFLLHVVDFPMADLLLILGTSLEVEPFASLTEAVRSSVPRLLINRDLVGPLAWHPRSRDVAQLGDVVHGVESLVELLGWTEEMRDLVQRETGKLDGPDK
The experiment in a line: Inhibition of human SIRT3 assessed as reduction in deacetylase activity using acetylated H3K9 as substrate preincubated for 15 mins followed by substrate addition and measured after 15 mins by UV-HPLC analysis.

For series [4], the target named is T4, NAD-dependent protein deacetylase sirtuin-2 (Homo sapiens) (UniProt Q8IXJ6).
T4 sequence (whole entry): T1 sequence (Q8IXJ6 whole entry)
The experiment in a line: Inhibition of SIRT2 in human HCT116 cells assessed as increase in alpha-tubulin acetylation at 25 uM incubated for 6 hrs by DAPI staining-based laser scanning confocal microscopic analysis. The series is classed as cell-based. The gist of the method: (§1)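 HCT116 cells were seeded at 400 000 on poly-D-lysine-coated glass-bottom dishes and grown 24 h. Cells were treated with DMSO or inhibitor for 6 h at 37 °C, fixed in ice-cold methanol, and blocked in TBS/0.1% Triton X-100/5% BSA. They were stained with anti-acetyl α-tubulin (1:100, overnight, 4 °C), then Cy3 anti-mouse, and mounted with DAPI. Imaging was by confocal microscopy.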

For series [5], the target named is T4, NAD-dependent protein deacetylase sirtuin-2 (Homo sapiens). The experiment in a line: Inhibition of SIRT2 in human HCT116 cells assessed as increase in alpha-tubulin acetylation at 50 uM incubated for 6 hrs by DAPI staining-based laser scanning confocal microscopic analysis. The series is classed as cell-based. The gist of the method:
as §1

Series [6] deals with T5, NAD-dependent protein deacetylase sirtuin-1 (Homo sapiens) (UniProt Q96EB6).
T5 sequence (whole entry): T2 sequence (Q96EB6 whole entry)
The experiment in a line: Inhibition of SIRT1 in human HCT116 cells assessed as increase in acetylated p53 K382 level at 25 uM after 6 hrs by Western blot analysis. The series is classed as cell-based. Background: Immunoblotting shows a protein as a band on a membrane.

Series [7] in a line: Cytotoxicity against human HME1 cells after 72 hrs by CellTiter-Blue assay. The series is classed as cell-based. In short, it runs like this: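 Cells were seeded per well (HCT116 1000; MDA-MB-231, MDA-MB-468, NCI-H23, A549, SW948 2000; MCF7, BxPC-3, HME1 3000) and left 20 h at 37 °C. Inhibitor was added at 1–100 μM final for 72 h at 37 °C. CellTiter-Blue was then added for 4 h, and fluorescence was read at ex 560/em 590 nm.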

The species named for a further series is Homo sapiens. The experiment in a line: Selectivity ratio of IC50 for human SIRT1 to IC50 for recombinant human N-terminal His6-tagged/SUMO-fused SIRT2 (38 to 356 residues) expressed in Escherichia coli BL21. In short, it runs like this:
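Purified human sirtuin (SIRT1 0.05 μM, SIRT2 0.2 μM) in 20 mM Tris, 1 mM NAD⁺, 1 mM DTT, pH 8.0 was preincubated with inhibitor (0.002–417 μM, duplicate, DMSO control) for 15 min at 37 °C. Acetyl-H3K9 peptide (10 μM) was then added, and the reaction ran at 37 °C (SIRT1 3 min, SIRT2 6 min; 10–18% conversion). It was quenched with HCl/acetic acid and analysed by reverse-phase HPLC with UV at 215/326 nm.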

Series [8] addresses T5, NAD-dependent protein deacetylase sirtuin-1 (Homo sapiens). Nature of the series: Inhibition of SIRT1 in Trichostatin A treated human HCT116 cells assessed as increase in acetylated p53 K382 level after 6 hrs by Western blot analysis. In short, it runs like this:
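HCT116 cells were seeded at 400 000 per well, grown 24 h, then cotreated with 400 nM TSA and inhibitor (25 μM, or 10–50 μM) for 6 h at 37 °C. Cells were lysed in 4% SDS buffer, pH 7.4. 50 μg of lysate was resolved by 12% SDS-PAGE and blotted for acetyl-p53 K382 antibody, with β-actin as loading control. Detection was by ECL.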

Activity calls are given as the source filed them. The calls are words filed in the database; no cut-off is given here.

With `CCCNC(=S)NCCCC[C@H](NC(=O)OCc1ccccc1)C(=O)Nc1cccc(O)c1`, the half-inhibitory concentration (IC50) in [1], in [2] and in series [3] was > 100 µM each time. In addition, the inhibition entry in [4], in series [5] and in [6] was “inactive” in each case.
In the case of `NC(=O)C1CCCc2c1[nH]c1ccc(Cl)cc21` (configuration not stated), in series [6], the inhibition result was “Active”.
Regarding `CCCCCCCCCCCCCC(=S)NCCCC[C@H](NC(=O)OCc1ccccc1)C(=O)Nc1ccccc1`, in [7], the Activity result is “Non-Toxic”. The IC50 in series [3] was > 100 µM.
For the compound `CCCCCCCCCCCCNC(=S)NCCCC[C@H](NC(=O)OCc1ccccc1)C(=O)Nc1cccc(O)c1`, the IC50 in [1] was 0.06 µM; in series [2], 1 µM; in series [3], > 100 µM. In the series listed under Homo sapiens, the Ratio IC50 worked out at 17.
For `CNC(=S)NCCCC[C@H](NC(=O)OCc1ccccc1)C(=O)Nc1cccc(O)c1`, the 50% inhibitory concentration (IC50) in series [1], in series [2] and in series [3] was > 100 µM each time.
For the compound `CCCCCCCCNC(=S)NCCCC[C@H](NC(=O)OCc1ccccc1)C(=O)Nc1cccc(O)c1`, the figures for the IC50 in [1], in series [2] and in [3] were 0.12 µM, 1 µM and > 100 µM, respectively. The Ratio IC50 in the series listed under Homo sapiens was determined as 8.
For the compound `CCCCCNC(=S)NCCCC[C@H](NC(=O)OCc1ccccc1)C(=O)Nc1cccc(O)c1`, the IC50 is 1 µM in [1], 34 µM in [2] and > 100 µM in series [3]. Further, the inhibition entry in series [4], in series [5] and in [6] was “Active” throughout. The Ratio IC50 in the series filed under Homo sapiens amounted to 34.
For the compound `CCCCCCNC(=S)NCCCC[C@H](NC(=O)OCc1ccccc1)C(=O)Nc1ccccc1`, the IC50 is 0.64 µM in [1] and 30 µM in series [2].
On to `CCCCCCCCCCCCNC(=S)NCCCC[C@H](NC(=O)OCc1ccccc1)C(=O)Nc1ccccc1`, for which the IC50 is 0.081 µM in series [1], > 200 µM in series [2] and > 200 µM in [3].
`CCCCCCCCCCNC(=S)NCCCC[C@H](NC(=O)OCc1ccccc1)C(=O)Nc1cccc(O)c1`: the half-maximal inhibitory concentration (IC50) in series [1] is 0.036 µM; in series [2], 0.45 µM; in series [3], > 100 µM. Moreover, the inhibition result in series [4], in [5] and in series [6] was “Active” in each case. Also, the inhibition result in series [8] is “Dose-dependent effect”. Besides, the Ratio IC50 in the series listed under Homo sapiens was determined as 12.
Regarding `CCCCCCCNC(=S)NCCCC[C@H](NC(=O)OCc1ccccc1)C(=O)Nc1ccccc1`, the IC50 stood at 0.16 µM in series [1] and 22 µM in [2].

The IC50 is the concentration that gives 50% inhibition.
